Test results reported in ChEMBL document CHEMBL4024773, “The Magic of Crystal Structure-Based Inhibitor Optimization: Development of a Butyrylcholinesterase Inhibitor with Picomolar Affinity and in Vivo Activity” (J Med Chem, 2018).
Active and inactive are the calls of the source. The calls are words filed in the database; no cut-off is given here.

How the values were obtained:
[1] = human, hepatocytes, 2 h
Cholinesterase [2] = target: T1, Cholinesterase (Homo sapiens, UniProt P06276); test: Competitive inhibition of recombinant human BChE using butyrylthiocholine iodide as substrate at pH 8 by stopped flow assay
T1 sequence (P06276 whole entry): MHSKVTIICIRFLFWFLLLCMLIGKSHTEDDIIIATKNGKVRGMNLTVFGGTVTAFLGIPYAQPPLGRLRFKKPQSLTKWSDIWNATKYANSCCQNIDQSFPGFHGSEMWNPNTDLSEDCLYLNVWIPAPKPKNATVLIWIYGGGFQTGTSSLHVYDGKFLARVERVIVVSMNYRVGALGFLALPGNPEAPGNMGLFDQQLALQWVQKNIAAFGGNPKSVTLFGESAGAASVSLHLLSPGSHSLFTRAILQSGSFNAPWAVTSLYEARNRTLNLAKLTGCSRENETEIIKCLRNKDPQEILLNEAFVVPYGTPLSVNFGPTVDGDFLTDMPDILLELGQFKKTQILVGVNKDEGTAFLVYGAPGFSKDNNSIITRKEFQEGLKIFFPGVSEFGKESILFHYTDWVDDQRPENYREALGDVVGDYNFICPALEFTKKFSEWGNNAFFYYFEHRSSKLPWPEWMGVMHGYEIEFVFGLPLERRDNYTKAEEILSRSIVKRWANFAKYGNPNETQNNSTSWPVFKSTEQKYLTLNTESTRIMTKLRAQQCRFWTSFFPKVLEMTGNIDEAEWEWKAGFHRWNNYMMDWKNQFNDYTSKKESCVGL

Cholinesterase [3] = target: T1, Cholinesterase; test: Inhibition of recombinant human BChE using butyrylthiocholine iodide as substrate preincubated for 300 secs followed by substrate addition measured for 1 min by Ellman's method
Acetylcholinesterase = target: T2, Acetylcholinesterase (Mus musculus, UniProt P21836); test: Inhibition of mouse AChE using acetylthiocholine iodide as substrate preincubated for 300 secs followed by substrate addition measured for 1 min by Ellman's method
T2 sequence (P21836 whole entry): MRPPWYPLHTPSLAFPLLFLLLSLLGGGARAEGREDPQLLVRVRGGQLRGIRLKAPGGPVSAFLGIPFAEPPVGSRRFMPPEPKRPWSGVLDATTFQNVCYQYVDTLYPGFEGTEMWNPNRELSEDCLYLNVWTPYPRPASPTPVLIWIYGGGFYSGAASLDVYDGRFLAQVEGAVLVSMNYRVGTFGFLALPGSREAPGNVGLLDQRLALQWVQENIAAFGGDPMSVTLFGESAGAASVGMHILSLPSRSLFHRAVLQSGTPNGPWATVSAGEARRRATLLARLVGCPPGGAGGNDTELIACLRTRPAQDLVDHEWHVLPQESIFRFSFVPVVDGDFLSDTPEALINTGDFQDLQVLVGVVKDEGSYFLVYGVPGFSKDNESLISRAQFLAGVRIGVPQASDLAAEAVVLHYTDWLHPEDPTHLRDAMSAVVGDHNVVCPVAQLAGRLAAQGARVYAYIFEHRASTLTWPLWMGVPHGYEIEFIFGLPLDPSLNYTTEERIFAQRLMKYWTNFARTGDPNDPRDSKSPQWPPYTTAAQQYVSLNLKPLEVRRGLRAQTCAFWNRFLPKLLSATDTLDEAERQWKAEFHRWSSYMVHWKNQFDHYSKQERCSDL
Outline: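 Inhibition of murine AChE measured by the Ellman method with acetylthiocholine iodide as substrate. IC50 determined only where inhibition reached at least 50% at 10 µM. Otherwise recorded as IC50 >10 µM.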

[4] = target: Butyrylcholinesterase (Rattus norvegicus) (UniProt Q9JKC1); details: 300 uM
Sequence of Butyrylcholinesterase (Rattus norvegicus) (Q9JKC1 as listed by the source): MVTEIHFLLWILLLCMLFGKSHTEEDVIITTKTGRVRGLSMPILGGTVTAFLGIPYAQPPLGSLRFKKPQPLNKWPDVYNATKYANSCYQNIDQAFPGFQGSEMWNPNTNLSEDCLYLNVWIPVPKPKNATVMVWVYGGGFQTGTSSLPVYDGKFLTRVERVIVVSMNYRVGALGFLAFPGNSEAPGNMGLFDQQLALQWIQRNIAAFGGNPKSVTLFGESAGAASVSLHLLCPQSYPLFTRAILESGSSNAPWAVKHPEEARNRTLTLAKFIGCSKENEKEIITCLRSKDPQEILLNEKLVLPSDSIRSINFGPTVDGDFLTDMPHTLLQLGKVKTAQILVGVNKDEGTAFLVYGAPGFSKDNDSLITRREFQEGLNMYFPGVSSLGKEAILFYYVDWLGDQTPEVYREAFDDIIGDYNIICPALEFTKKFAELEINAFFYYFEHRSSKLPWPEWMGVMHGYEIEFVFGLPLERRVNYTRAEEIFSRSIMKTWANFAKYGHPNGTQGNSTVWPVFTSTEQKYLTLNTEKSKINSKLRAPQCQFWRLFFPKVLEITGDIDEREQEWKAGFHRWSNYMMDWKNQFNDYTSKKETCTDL

Mus musculus [5] = test: Reversal of scopolamine-induced memory loss in C57BL/6J mouse assessed as decrease in escape latency time at 10 mg/kg, ip administered 60 mins prior to test post scopolamine-challenge measured on day 7 by Morris water maze test; type: functional, organism-based
Mus musculus [6] = test: Reversal of scopolamine-induced memory impairment in C57BL/6J mouse assessed as decrease in traveled distance to reach the escape platform at 10 mg/kg, ip administered 60 mins prior to test post scopolamine challenge measured on day 7 by Morris water maze test; type: functional, organism-based
[7] = Drug level in cryopreserved human hepatocytes treated with HCl salt of (+/-)-N-((1-(2,3-Dihydro-1H-inden-2-yl)piperidin-3-yl)methyl)-N-(2-(dimethylamino)ethyl)-2-naphthamide Dichloride at 1 uM after 120 mins by HPLC-MS/MS analysis; type: ADME, cell-based, Hepatocyte; details: 2 h
Outline: (§1)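 Flurazepam, naloxone and propranolol, which are high-extraction […] references, served as positive controls.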

in vitro [8] = details: human, SH-SY5Y cells
Mus musculus [9] = test: Toxicity in Albino Swiss CD-1 mouse assessed as reduction in locomotor activity by measuring number of light beam crossings at 30 mg/kg, ip measured at 24 to 30 mins post dose; type: organism-based; details: in vivo
Outline: (§2)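 Mice were given 30 mg/kg intraperitoneally, the same dose used in the Morris water-maze task. Safety was assessed with a locomotor activity test monitored over time, rotarod at 6, 18 and 24 rpm, and observation for acute cholinergic adverse signs.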

Mus musculus [10] = test: Toxicity in Albino Swiss CD-1 mouse assessed as acute adverse cholinergic effects at 30 mg/kg, ip; type: organism-based; details: in vivo
Outline: as §2

[11] = Drug uptake in Wistar Han rat plasma at 10 mg/kg, ip after 1 hr by LC-MS/MS analysis; type: ADME, organism-based
[12] = Drug metabolism in cryopreserved human hepatocytes assessed as (+/-)-N-((1-(2,3-Dihydro-1H-inden-2-yl)piperidin-3-yl)methyl)-N-(2-(methylamino)ethyl)-2-naphthamide dihydrochloride formation at 1 uM after 120 mins by HPLC-MS/MS analysis; type: ADME, cell-based, Hepatocyte; details: 2 h
Outline: as §1

[13] = Ratio of drug level in brain to plasma in Wistar Han rat at 10 mg/kg, ip after 1 hr by LC-MS/MS analysis; type: ADME, organism-based; details: read-out: BPR
Outline: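 Rats received a single intraperitoneal injection of 10 mg/kg. Brain tissue (µg/kg) and blood plasma (µg/L) concentrations were measured 1 h later and reported as mean ±SEM. The brain-to-plasma ratio was calculated from these concentrations.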

Mus musculus [14] = test: Toxicity in Albino Swiss CD-1 mouse assessed as motor impairment at 30 mg/kg, ip using rod revolving at 6, 18, or 24 rpm after 60 mins by rotarod test; type: organism-based; details: in vivo, 1 h
Outline: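 Rotarod test in mice given 30 mg/kg intraperitoneally, the dose used in the water maze tests. Motor performance recorded at rod speeds of 6, 18 and 24 rpm.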

[15] = Stability of the compound in human plasma assessed as compound remaining at 1 uM after 120 mins by HPLC-MS/MS analysis; type: ADME, cell-free; details: read-out: Stability
in vitro [16] = details: human, HepG2 cells
Brain = details: rat, in vivo, ip, 10 mg/kg, 1 h
[17] = Half life in human plasma at 1 uM by HPLC-MS/MS analysis; type: ADME, cell-free
Mus musculus [18] = test: Reversal of scopolamine-induced hyperlocomotion in C57BL/6J mouse assessed as speed of swimming at 30 mg/kg, ip administered 60 mins prior to test post scopolamine challenge measured on day 7 by Morris water maze test (reference value: 0.20 meter/s); type: functional
[19] = Apparent permeability across apical to basolateral side in human Caco2 cells at 100 uM after 20 mins by fluorescein dye based HPLC-UV analysis; type: ADME, cell-based; details: Caco-2
Outline: (§3)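 Caco-2 permeability (Papp) was measured bidirectionally, absorptive apical-to-basolateral and eliminatory basolateral-to-apical. The efflux ratio was calculated as Papp(B–A)/Papp(A–B).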

[20] = Apparent permeability across basolateral to apical side in human Caco2 cells at 100 uM after 20 mins by fluorescein dye based HPLC-UV analysis; type: ADME, cell-based; details: Caco-2
Outline: as §3

[21] = Protein binding in human plasma at 10 uM after 4 hrs by HPLC-MS/MS analysis; type: ADME, cell-free; details: read-out: PPB (converted)
[22] = Half life in cryopreserved human hepatocytes at 1 uM after 120 mins by HPLC-MS/MS analysis; type: ADME, cell-based, Hepatocyte
Outline: as §1

[23] = Apparent intrinsic clearance in cryopreserved human hepatocytes assessed per million cells at 1 uM after 120 mins by HPLC-MS/MS analysis; type: ADME, cell-based, Hepatocyte; details: 2 h
Outline: as §1

Cholinesterase [24] = target: T1, Cholinesterase; details: 5 to 10 nM
Mus musculus [25] = test: Reversal of scopolamine-induced hyperlocomotion in C57BL/6J mouse assessed as speed of swimming at 10 mg/kg, ip administered 60 mins prior to test post scopolamine challenge measured on day 7 by Morris water maze test (reference value: 0.20 meter/s); type: functional
[26] = Efflux ratio of apparent permeability from basolateral to apical side over apical to basolateral side in human Caco2 cells; type: ADME, cell-based; details: Caco-2

For `O=c1cc(C(F)(F)F)c2ccc(O)cc2o1`, the Stability [1] was “Unstable”.
In the case of `c1ccc2c(NCCCCCCCNc3c4c(nc5ccccc35)CCCC4)c3c(nc2c1)CCCC3`, the Ki (Cholinesterase [2]) is reported as 0.163 nM.
For `COCCN(CC1CCN(Cc2ccccc2)CC1)C(=O)c1ccc2ccccc2c1`, the IC50 (Cholinesterase [3]) was 702 nM and the IC50 (Acetylcholinesterase) was over 10000 nM.
In the case of `COCCN(CC1CCCN(Cc2ccccc2)C1)S(=O)(=O)c1ccc2ccccc2c1` (configuration not stated), the inhibition [4] is reported as “Active” and the IC50 (Acetylcholinesterase) is reported as over 10000 nM.
For `COc1cc2c(cc1OC)C(=O)C(CC1CCN(Cc3ccccc3)CC1)C2` (configuration not stated), the Activity (Mus musculus [5]) was “Active” and the Activity (Mus musculus [6]) was “Active”.
`COCCN(CC1CCCN(Cc2ccccc2)C1)C(=O)c1ccc2ccccc2c1` (racemic) showed an IC50 (Cholinesterase [3]) of 230 nM and an IC50 (Acetylcholinesterase) of over 10000 nM.
In the case of `COCCN(CC1CCCN(C2Cc3ccccc3C2)C1)C(=O)c1ccc2cc(Br)ccc2c1` (racemic), the IC50 (Cholinesterase [3]) is reported as 410 nM and the IC50 (Acetylcholinesterase) is reported as over 10000 nM.
With `CNCCN(CC1CCCN(C2Cc3ccccc3C2)C1)C(=O)c1ccc2ccccc2c1.Cl.Cl` (racemic) the Drug metabolism [7] was “Metabolite_Detected” and the IC50 (Cholinesterase [3]) was 18 nM.
Work on `O=C(NCC1CCCN(Cc2ccccc2)C1)c1ccc2ccccc2c1` (racemic) yielded an IC50 (Cholinesterase [3]) of 1440 nM and an IC50 (Acetylcholinesterase) of over 10000 nM.
Molecule `O=C(NCC1CCCN(C2Cc3ccccc3C2)C1)c1cccc2ccccc12` (racemic) has an IC50 (Cholinesterase [3]) of 67 nM and an IC50 (Acetylcholinesterase) of over 10000 nM.
`O=C(NCC1CCCN(Cc2nc3ccccc3s2)C1)c1ccc2ccccc2c1` (racemic) gave an IC50 (Cholinesterase [3]) of 632 nM and an IC50 (Acetylcholinesterase) of over 10000 nM.
In the case of `CN(C)CCN(CC1CCCN(C2Cc3ccccc3C2)C1)C(=O)c1ccc2ccccc2c1.Cl` (racemic), the CC50 at 48 h (in vitro [8]) is reported as 6630 nM, the Activity (Mus musculus [9]) is reported as “Toxic” and the Activity (Mus musculus [10]) is reported as “Non-Toxic”. The concentration at 1 h [11] was 169 ng/mL, the Drug metabolism [12] was “Metabolite_Detected” and the Kp at 1 h [13] was 1.47. The Activity (Mus musculus [14]) was “Non-Toxic”, the remaining at 2 h, 1 µM [15] was 76% and the CC50 at 24 h (in vitro [16]) was 33900 nM. For the same molecule, the Drug uptake (Brain) was 248 µg/kg, the half-life at 1 µM [17] was over 2 h and the Activity (Mus musculus [18]) was 0.18 meter/s. The Papp A→B at 20 min, 100 µM [19] was 28 ×10⁻⁶ cm/s, the Papp B→A at 20 min, 100 µM [20] was 46.1 ×10⁻⁶ cm/s and the fraction unbound at 4 h, 10 µM [21] was 0.07. The half-life at 1 µM [22] was over 2 h and the “CLH(app)” value [23] was under 8.2 µL/min.
With `CN(C)CCN(CC1CCCN(C2Cc3ccccc3C2)C1)C(=O)c1ccc2ccccc2c1` (racemic) the IC50 (Acetylcholinesterase) was over 10000 nM.
For `COCCCN(CC1CCCN(C2Cc3ccccc3C2)C1)C(=O)c1ccc2ccccc2c1` (racemic), the IC50 (Cholinesterase [3]) was 38.2 nM and the IC50 (Acetylcholinesterase) was over 10000 nM.
For `COCCN(CC1CCCN(C2Cc3ccccc3C2)C1)C(=O)c1ccc2ccccc2c1` (single isomer, unassigned; (+)), the deltaG (Cholinesterase [24]) was -11.9 kcal/mol.
Molecule `COc1cc2c(cc1OC)C(=O)C(CC1CCN(Cc3ccccc3)CC1)C2.Cl` (configuration not stated) [DONEPEZIL HYDROCHLORIDE] has an Activity (Mus musculus [25]) of 0.15 meter/s.
Work on `COc1cc2c(cc1OC)C(=O)C(CC1CCN(Cc3ccccc3)CC1)C2` (configuration not stated) [DONEPEZIL] yielded a concentration at 1 h [11] of 2 to 300 ng/mL.
With `CCN(CC)CCN1C(=O)CN=C(c2ccccc2F)c2cc(Cl)ccc21` [FLURAZEPAM] the Stability [1] was “Unstable”.
Molecule `COC(=O)c1ccccc1-c1c2ccc(=N)cc-2oc2cc(N)ccc12.Cl` [RHODAMINE123] has an efflux ratio [26] of 7.3, a Papp A→B at 20 min, 100 µM [19] of 1.1 ×10⁻⁶ cm/s and a Papp B→A at 20 min, 100 µM [20] of 7.7 ×10⁻⁶ cm/s.
